# Published values from different studies.
# Compare with care: the assays were run in different laboratories.
# Read-out: cell growth or viability
Structure (SMILES),cell line,method,time,IC50 [µM]
COc1cccc2c1C(=O)c1c(O)c3c(c(O)c1C2=O)C[C@@](O)(C(=O)CO)C[C@@H]3O[C@H]1C[C@H](N)[C@H](O)[C@H](C)O1,MOLT-3,XTT,75 h,0.046
Nc1ccccc1NC(=O)c1ccc(Cn2cnc3c(Nc4ccc(Cl)cc4)ncnc32)cc1,NALM-6,MTT,72 h,1.55
COc1cccc2c1C(=O)c1c(O)c3c(c(O)c1C2=O)C[C@@](O)(C(=O)CO)C[C@@H]3O[C@H]1C[C@H](N)[C@H](O)[C@H](C)O1,CAL-51,ATP luminescence,72 h,0.12
CC(C)(C)c1cnc(CSc2cnc(NC(=O)C3CCN(C(=O)CCCCCCCN4Cc5cc6c(cc5C4)C(=O)N(C4CCC(=O)NC4=O)C6=O)CC3)s2)o1 (stereo not drawn),NALM-6,MTT,,0.0234
CN1C(=O)C(=O)c2cc3c(c4c2c1cc1ccccc14)OCO3,MOLT-3,XTT,75 h,20.4
CCc1ccc(N=C2C(=O)N(Cc3ccccc3)c3ccccc32)cc1,L02,MTT,48 h,86.7
COc1cccc2c1cc1c3c(cc4c(c32)OCO4)C(=O)N1C,MOLT-3,XTT,75 h,50.3
O=C1C(=Nc2ccc(Cl)cc2)c2ccccc2N1Cc1ccc(Br)cc1,L02,MTT,48 h,> 100
COC[C@H](NC(=O)c1ccn(S(C)(=O)=O)c1)C(=O)Nc1nc(-c2cccc(N3C[C@@H](C)O[C@@H](C)C3)n2)cs1,NCI-H1944,ATP luminescence,7 days,0.0451
O=C1C(=Nc2ccc(Cl)cc2Br)c2ccccc2N1Cc1ccc(Br)cc1,L02,MTT,48 h,7.75
O=C(NO)c1ccc(Cn2cnc3c(Nc4ccc(Br)cc4F)ncnc32)cc1,NALM-6,MTT,72 h,2.12
Cc1cc(Nc2ncnc3ccc(NC4=NC(C)(C)CO4)cc23)ccc1Oc1ccn2ncnc2c1,HCC1419,ATP luminescence,,0.0302
COc1ccc(Nc2ncnc3c2ncn3Cc2ccc(C(=O)NO)cc2)cc1,NALM-6,MTT,72 h,2.01
Cc1cccc(N=C2C(=O)N(Cc3cccc(Cl)c3)c3ccccc32)c1,L02,MTT,48 h,25.8
Cc1ncsc1-c1ccc(CNC(=O)[C@@H]2C[C@@H](O)CN2C(=O)[C@@H](NC(=O)C2(F)CC2)C(C)(C)C)c(OCCOc2ccc(CN3CCN(c4cc(-c5ccccc5O)nnc4N)CC3)cc2)c1,NCI-H1944,ATP luminescence,7 days,0.169
C(=N\Nc1cc(N/N=C/c2ccc3ccccc3n2)ncn1)/c1ccc2ccccc2n1,L02,MTT,48 h,> 100
CC(C)c1cccc(C(C)C)c1N=C1C(=O)N(Cc2ccccc2)c2ccccc21,L02,MTT,48 h,59
CS(=O)(=O)CCNCc1ccc(-c2ccc3ncnc(Nc4ccc(OCc5cccc(F)c5)c(Cl)c4)c3c2)o1,HCC1419,ATP luminescence,,0.0544
COc1ccc(Nc2ncnc3c2ncn3Cc2ccc(C(=O)Nc3ccccc3N)cc2)cc1,NALM-6,MTT,72 h,7.81
O=C1C(=Nc2ccccc2I)c2ccccc2N1Cc1cccc(Cl)c1,L02,MTT,48 h,19.1
CC1=CC(=O)c2ccccc2C1=O,MOLT-3,XTT,,10.3
O=C(CCc1ccc(Cl)cc1)N1C(=O)C(=Nc2ccc(Cl)cc2Br)c2ccccc21,L02,MTT,48 h,> 100
C(=N\Nc1cc(N/N=C/c2cccc3cccnc23)ncn1)/c1cccc2cccnc12,L02,MTT,48 h,31.6
CC1=CC(=O)C(C(C)C)=CC1=O,PANC-1,SRB,48 h,8.9
